Reference: ChEMBL document CHEMBL1687722, “Mode of action of Ranbezolid against staphylococci and structural modeling studies of its interaction with ribosomes” (Antimicrob Agents Chemother, 2009)
pIC50: −log10 of the molar value. Converted amounts (≈) assume the structure as drawn. The source made the active and inactive calls. The calls are words filed in the database; no cut-off is given here.

Experiments:
[1] = test system: Staphylococcus epidermidis; assay: Inhibition of protein synthesis in Staphylococcus epidermidis ATCC 23760 assessed as incorporation of [14C]isoleucine at 2 ug/ml by liquid scintillation counter; assay type: functional, organism-based
Summary of the method: (§1)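 Whole-cell macromolecular synthesis. Cells grown in MHB to early log phase (OD600 0.3) were given a labelled precursor: [3H]thymidine, [3H]uridine or [3H]N-acetylglucosamine at 1 µCi/ml, or [14C]isoleucine or [14C]acetate at 0.1 µCi/ml. Drug was added 5 min later. Macromolecules were precipitated with ice-cold TCA (5% final), filtered, dried overnight at 37°C and counted by scintillation. A pathway-specific antibiotic was run as positive control.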

[2] = test system: Staphylococcus epidermidis; assay: Induction of bacterial membrane damage in Staphylococcus epidermidis ATCC 23760 at 4 ug/mL by BacLight assay; assay type: functional, organism-based
Summary of the method: (§2)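 BacLight membrane integrity. Mid-log MHB cultures (OD600 0.5–0.6) were washed and resuspended in water, then exposed to drug at 1–8 µg/ml for 15–30 min at room temperature (25°C) with shaking. Cells were washed, set to OD670 0.325 and stained with Syto 9/propidium iodide for 15 min in the dark. The Syto 9 (480/500 nm) to PI (490/635 nm) fluorescence ratio was compared with untreated controls. Valinomycin and CCCP served as positive controls.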

[3] = test system: Staphylococcus aureus; assay: Inhibition of DNA synthesis in Staphylococcus aureus ATCC 25923 assessed as incorporation of [3H]thymidine at 2 ug/ml by liquid scintillation counter; assay type: functional, organism-based; summary of the method: as §1
[4] = test system: Staphylococcus aureus; assay: Induction of bacterial membrane damage in Staphylococcus aureus ATCC 25923 at 4 ug/mL by BacLight assay; assay type: functional, organism-based; summary of the method: as §2
[5] = test system: Staphylococcus aureus; assay: Inhibition of RNA synthesis in Staphylococcus aureus ATCC 25923 assessed as incorporation of [3H]uridine at 2 ug/ml by liquid scintillation counter; assay type: functional, organism-based; summary of the method: as §1
[6] = test system: Staphylococcus epidermidis; assay: Bacteriostatic activity against Staphylococcus epidermidis ATCC 23760 at 4 X MIC after 24 hrs by time-kill analysis; assay type: functional, organism-based
[7] = test system: Staphylococcus epidermidis; assay: Inhibition of cell wall synthesis in Staphylococcus epidermidis ATCC 23760 assessed as incorporation of [3H]N-acetylglucosamine at 2 ug/ml after 60 mins by liquid scintillation counter; assay type: functional, organism-based; summary of the method: as §1
[8] = test system: Staphylococcus aureus; assay: Bacteriostatic activity against Staphylococcus aureus ATCC 25923 at 8 times MIC after 30 hrs by time-kill analysis; assay type: functional, organism-based
[9] = test system: Staphylococcus epidermidis; assay: Antimicrobial activity against Staphylococcus epidermidis ATCC 23760 by microdilution method; assay type: functional
Summary of the method: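 MIC determined by broth microdilution in the course of the macromolecular synthesis work; cultures grown in Mueller-Hinton broth.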

[10] = test system: Ribosome; assay: Inhibition of mammalian ribosomal activity by coupled transcription/translation assay; assay type: subcellular
Summary of the method: (§3)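 Cell-free coupled transcription/translation of a luciferase gene, using E. coli S30 extract (bacterial) or a TNT kit (mammalian ribosomes). Percent inhibition of luciferase activity across a range of drug concentrations was calculated relative to the no-drug control.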

[11] = Inhibition of ribosomal activity in Escherichia coli S30 by coupled transcription/translation assay; assay type: subcellular, Ribosome; summary of the method: as §3
[12] = test system: Staphylococcus epidermidis; assay: Inhibition of DNA synthesis in Staphylococcus epidermidis ATCC 23760 assessed as incorporation of [3H]thymidine at 2 ug/ml by liquid scintillation counter; assay type: functional, organism-based; summary of the method: as §1
[13] = test system: Staphylococcus epidermidis; assay: Inhibition of RNA synthesis in Staphylococcus epidermidis ATCC 23760 assessed as incorporation of [3H]uridine at 2 ug/ml by liquid scintillation counter; assay type: functional, organism-based; summary of the method: as §1
[14] = test system: Staphylococcus aureus; assay: Inhibition of protein synthesis in Staphylococcus aureus ATCC 25923 assessed as incorporation of [14C]isoleucine at 2 ug/ml by liquid scintillation counter; assay type: functional, organism-based; summary of the method: as §1
[15] = test system: Staphylococcus epidermidis; assay: Inhibition of lipid synthesis in Staphylococcus epidermidis ATCC 23760 assessed as incorporation of [14C]acetate at 2 ug/ml after 60 mins by liquid scintillation counter; assay type: functional, organism-based; summary of the method: as §1
[16] = test system: Staphylococcus epidermidis; assay: Induction of bacterial membrane damage in Staphylococcus epidermidis ATCC 23760 at 15 uM by BacLight assay; assay type: functional
Summary of the method: (§4)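 Mid-log cells (overnight MHB culture at 37°C, diluted 1:100, grown to OD600 0.5–0.6) washed in water, diluted 1:20 into water containing compound, shaken 15–30 min at room temperature (25°C). Washed, adjusted to OD670 0.325, stained with BacLight reagent (3 µl/ml) for 15 min in the dark. Syto 9 (480/500 nm)/propidium iodide (490/635 nm) fluorescence ratio expressed versus control; <40% of control indicates membrane damage.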

[17] = test system: Staphylococcus aureus; assay: Induction of bacterial membrane damage in Staphylococcus aureus ATCC 25923 at 15 uM by BacLight assay; assay type: functional; summary of the method: as §4
[18] = test system: Staphylococcus epidermidis; assay: Induction of bacterial membrane damage in Staphylococcus epidermidis ATCC 23760 at 2 ug/mL by BacLight assay relative to untreated control; assay type: functional; summary of the method: as §2
[19] = test system: Staphylococcus aureus; assay: Inhibition of DNA synthesis in Staphylococcus aureus ATCC 25923 assessed as incorporation of [3H]thymidine at 1 ug/ml by liquid scintillation counter; assay type: functional, organism-based; summary of the method: as §1
[20] = test system: Staphylococcus epidermidis; assay: Bactericidal activity against Staphylococcus epidermidis ATCC 23760 by time-kill analysis; assay type: functional
[21] = test system: Staphylococcus epidermidis; assay: Inhibition of lipid synthesis in Staphylococcus epidermidis ATCC 23760 assessed as incorporation of [14C]acetate at 1 ug/ml after 60 mins by liquid scintillation counter; assay type: functional, organism-based; summary of the method: as §1
[22] = test system: Staphylococcus epidermidis; assay: Bactericidal activity against Staphylococcus epidermidis ATCC 23760 at 8 ug/ml after 4 hrs by time-kill analysis; assay type: functional, organism-based
[23] = test system: Staphylococcus epidermidis; assay: Induction of bacterial membrane damage in Staphylococcus epidermidis ATCC 23760 at 2 to 8 ug/mL by BacLight assay; assay type: functional, organism-based; summary of the method: as §2
[24] = test system: Staphylococcus aureus; assay: Inhibition of protein synthesis in Staphylococcus aureus ATCC 25923 assessed as incorporation of [14C]isoleucine at 1 ug/ml by liquid scintillation counter; assay type: functional, organism-based; summary of the method: as §1
[25] = test system: Staphylococcus epidermidis; assay: Inhibition of DNA synthesis in Staphylococcus epidermidis ATCC 23760 assessed as incorporation of [3H]thymidine at 1 ug/ml by liquid scintillation counter; assay type: functional, organism-based; summary of the method: as §1
[26] = test system: Staphylococcus aureus; assay: Inhibition of RNA synthesis in Staphylococcus aureus ATCC 25923 assessed as incorporation of [3H]uridine at 1 ug/ml by liquid scintillation counter; assay type: functional, organism-based; summary of the method: as §1
[27] = test system: Staphylococcus epidermidis; assay: Inhibition of protein synthesis in Staphylococcus epidermidis ATCC 23760 assessed as incorporation of [14C]isoleucine at 1 ug/ml by liquid scintillation counter; assay type: functional, organism-based; summary of the method: as §1
[28] = test system: Staphylococcus aureus; assay: Bactericidal activity against Staphylococcus aureus ATCC 25923 at 16 ug/ml by time-kill analysis; assay type: functional, organism-based
[29] = test system: Staphylococcus epidermidis; assay: Induction of bacterial membrane damage in Staphylococcus epidermidis ATCC 23760 at 1 ug/mL by BacLight assay relative to untreated control; assay type: functional, organism-based; summary of the method: as §2
[30] = test system: Staphylococcus aureus; assay: Antimicrobial activity against Staphylococcus aureus ATCC 25923 by microdilution method; assay type: functional
[31] = test system: Staphylococcus epidermidis; assay: Bactericidal activity against Staphylococcus epidermidis ATCC 23760 at 4 ug/ml after 6 hrs by time-kill analysis; assay type: functional, organism-based
[32] = Ratio of IC50 for mammalian ribosomal activity to ribosomal activity in Escherichia coli S30 by coupled transcription/translation assay; assay type: subcellular; conditions: Ribosome
[33] = test system: Staphylococcus epidermidis; assay: Inhibition of cell wall synthesis in Staphylococcus epidermidis ATCC 23760 assessed as incorporation of [3H]N-acetylglucosamine at 1 ug/ml after 60 mins by liquid scintillation counter; assay type: functional, organism-based; summary of the method: as §1
[34] = test system: Staphylococcus epidermidis; assay: Inhibition of RNA synthesis in Staphylococcus epidermidis ATCC 23760 assessed as incorporation of [3H]uridine at 1 ug/ml by liquid scintillation counter; assay type: functional, organism-based; summary of the method: as §1
[35] = test system: Staphylococcus epidermidis; assay: Induction of bacterial membrane damage in Staphylococcus epidermidis ATCC 23760 at 100 uM by BacLight assay; assay type: functional; summary of the method: as §4
[36] = test system: Staphylococcus aureus; assay: Induction of bacterial membrane damage in Staphylococcus aureus ATCC 25923 at 100 uM by BacLight assay; assay type: functional; summary of the method: as §4

In the case of `CC(=O)NC[C@H]1CN(c2ccc(N3CCOCC3)c(F)c2)C(=O)O1` [LINEZOLID], the inhibition [1] was “Active”, the Activity [2] was “inactive” and the inhibition [3] was “inactive”. For the same compound, the Activity [4] was “inactive”, the inhibition [5] was “inactive” and the Activity [6] was “Active”. For the same compound, the inhibition [7] was “Active”, the Activity [8] was “Active” and the MIC [9] was 2 µg/mL (≈ 5.93 µM). For the same compound, the pIC50 [10] was 1.92, the pIC50 [11] was 4.00 and the inhibition [12] was “inactive”. For the same compound, the inhibition [13] was “inactive”, the inhibition [14] was “Active” and the inhibition [15] was “Active”.
With `N#CC(C#N)=NNc1cccc(Cl)c1` [CARBONYL CYANIDE M-CHLOROPHENYLHYDRAZONE] the Activity [16] was <40% and the Activity [17] was <40%.
For `CC(=O)NC[C@H]1CN(c2ccc(N3CCN(Cc4ccc([N+](=O)[O-])o4)CC3)c(F)c2)C(=O)O1` [RANBEZOLID], the Activity [18] was 50%, the inhibition [19] was “inactive” and the Activity [2] was “Active”. For the same compound, the Activity [20] was 99.9%, the Activity [4] was “inactive” and the inhibition [21] was “Active”. For the same compound, the Activity [8] was “Active”, the Activity [22] was “Active” and the MIC [9] was 1 µg/mL (≈ 2.17 µM). For the same compound, the Activity [23] was “Active”, the inhibition [24] was “Active” and the inhibition [25] was “inactive”. For the same compound, the inhibition [26] was “inactive”, the pIC50 [10] was 1.83 and the inhibition [27] was “Active”. For the same compound, the pIC50 [11] was 4.77, the Activity [28] was “Active” and the Activity [29] was “inactive”. The MIC [30] was 1 µg/mL (≈ 2.17 µM), the Activity [31] was “Active” and the Ratio [32] was 865. The inhibition [33] was “Active” and the inhibition [34] was “inactive”.
With `CC(C)[C@@H]1NC(=O)[C@H](C)OC(=O)[C@@H](C(C)C)NC(=O)[C@@H](C(C)C)OC(=O)[C@H](C(C)C)NC(=O)[C@H](C)OC(=O)[C@@H](C(C)C)NC(=O)[C@@H](C(C)C)OC(=O)[C@H](C(C)C)NC(=O)[C@H](C)OC(=O)[C@@H](C(C)C)NC(=O)[C@@H](C(C)C)OC1=O` [VALINOMYCIN] the Activity [35] was <40% and the Activity [36] was <40%.
